Data: ChEMBL document CHEMBL1944580, “Synthesis of novel sulfonamide-1,2,4-triazoles, 1,3,4-thiadiazoles and 1,3,4-oxadiazoles, as potential antibacterial and antifungal agents. Biological evaluation and conformational analysis studies” (2012)
≈ marks a conversion by molar mass, not a printed value.

How the values were obtained:
Aspergillus versicolor [1] = assay: Antifungal activity against Aspergillus versicolor ATCC 11730 treated for 72 hrs followed by sub-cultivated for 5 days by serial dilution method; format: functional
Summary of the method: (§1)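 MFC obtained after the 72 h, 28 °C malt-broth microdilution (spore inoculum about 1.0 × 10^5 per well, compounds from 1 mg/ml DMSO). 2 µl was serially subcultured into 100 µl broth per well and incubated a further 5 days at 28 °C. MFC is the lowest concentration with no visible growth, taken as 99.5% killing of the original inoculum.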

Listeria monocytogenes [2] = assay: Antibacterial activity against Listeria monocytogenes NCTC 7973 treated for 24 hrs followed by sub-cultivated for 72 hrs by micro dilution method; format: functional
Summary of the method: (§2)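 2 µl from each well was serially subcultured into 100 µl fresh broth per well and incubated a further 72 h. MBC is the lowest concentration with no visible growth, taken as 99.5% killing of the original inoculum. Streptomycin and ampicillin were the positive controls.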

Bacillus cereus [3] = assay: Antibacterial activity against Bacillus cereus clinical isolate after 24 hrs by micro dilution method; format: functional
Summary of the method: (§3)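 Microdilution MIC in 96-well plates. Bacterial suspensions adjusted in sterile saline to 1.0 × 10^5 CFU/ml, giving 1.0 × 10^4 cfu per well in LB broth. Compounds tested at up to 1 mg/ml. Plates incubated 24 h. MIC taken as the lowest concentration with no visible growth under a binocular microscope. OD at 655 nm was also read against a blank and the positive control. Streptomycin and ampicillin were the positive controls.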

Escherichia coli [4] = assay: Antibacterial activity against Escherichia coli ATCC 35210 after 24 hrs by micro dilution method; format: functional; settings: ATCC 35210, 24 h; summary of the method: as §3
Enterobacter cloacae [5] = assay: Antibacterial activity against Enterobacter cloacae human isolate after 24 hrs by micro dilution method; format: functional; summary of the method: as §3
Trichoderma viride [6] = assay: Antifungal activity against Trichoderma viride IAM 5061 after 72 hrs by serial dilution method; format: functional; settings: IAM 5061, 72 h
Summary of the method: (§4)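 Modified microdilution MIC. Spores were washed from malt agar cultures with sterile 0.85% saline containing 0.1% Tween 80 and adjusted to about 1.0 × 10^5 per 100 µl well in malt broth. Compounds were dissolved in DMSO (1 mg/ml). Plates incubated 72 h at 28 °C. MIC is the lowest concentration with no visible growth under a binocular microscope. Bifonazole and ketoconazole were the references.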

Talaromyces funiculosus [7] = assay: Antifungal activity against Penicillium funiculosum ATCC 36839 after 72 hrs by serial dilution method; format: functional; settings: ATCC 36839, 72 h; summary of the method: as §4
Salmonella typhimurium [8] = assay: Antibacterial activity against Salmonella Typhimurium ATCC 13311 after 24 hrs by micro dilution method; format: functional, Salmonella enterica subsp. enterica serovar Typhimurium; settings: Salmonella enterica, ATCC 13311, 24 h; summary of the method: as §3
Aspergillus flavus [9] = assay: Antifungal activity against Aspergillus flavus ATCC 9643 treated for 72 hrs followed by sub-cultivated for 5 days by serial dilution method; format: functional; summary of the method: as §1
Fulvia fulva [10] = assay: Antifungal activity against Fulvia fulva after 72 hrs by serial dilution method; format: functional; summary of the method: as §4
Pseudomonas aeruginosa [11] = assay: Antibacterial activity against Pseudomonas aeruginosa ATCC 27853 treated for 24 hrs followed by sub-cultivated for 72 hrs by micro dilution method; format: functional; summary of the method: as §2
Trichoderma viride [12] = assay: Antifungal activity against Trichoderma viride IAM 5061 treated for 72 hrs followed by sub-cultivated for 5 days by serial dilution method; format: functional; summary of the method: as §1
Bacillus cereus [13] = assay: Antibacterial activity against Bacillus cereus clinical isolate treated for 24 hrs followed by sub-cultivated for 72 hrs by micro dilution method; format: functional; summary of the method: as §2
Fulvia fulva [14] = assay: Antifungal activity against Fulvia fulva treated for 72 hrs followed by sub-cultivated for 5 days by serial dilution method; format: functional; summary of the method: as §1
Aspergillus flavus [15] = assay: Antifungal activity against Aspergillus flavus ATCC 9643 after 72 hrs by serial dilution method; format: functional; settings: ATCC 9643, 72 h; summary of the method: as §4
Aspergillus niger [16] = assay: Antifungal activity against Aspergillus niger ATCC 6275 treated for 72 hrs followed by sub-cultivated for 5 days by serial dilution method; format: functional; summary of the method: as §1
Staphylococcus aureus [17] = assay: Antibacterial activity against Staphylococcus aureus ATCC 6538 treated for 24 hrs followed by sub-cultivated for 72 hrs by micro dilution method; format: functional; summary of the method: as §2
Staphylococcus aureus [18] = assay: Antibacterial activity against Staphylococcus aureus ATCC 6538 after 24 hrs by micro dilution method; format: functional; settings: ATCC 6538, 24 h; summary of the method: as §3
Micrococcus flavus [19] = assay: Antibacterial activity against Micrococcus flavus ATCC 10240 treated for 24 hrs followed by sub-cultivated for 72 hrs by micro dilution method; format: functional; summary of the method: as §2
Talaromyces funiculosus [20] = assay: Antifungal activity against Penicillium funiculosum ATCC 36839 treated for 72 hrs followed by sub-cultivated for 5 days by serial dilution method; format: functional; summary of the method: as §1
Aspergillus fumigatus [21] = assay: Antifungal activity against Aspergillus fumigatus human isolate after 72 hrs by serial dilution method; format: functional; summary of the method: as §4
Micrococcus flavus [22] = assay: Antibacterial activity against Micrococcus flavus ATCC 10240 after 24 hrs by micro dilution method; format: functional; settings: ATCC 10240, 24 h; summary of the method: as §3
Listeria monocytogenes [23] = assay: Antibacterial activity against Listeria monocytogenes NCTC 7973 after 24 hrs by micro dilution method; format: functional; settings: NCTC 7973, 24 h; summary of the method: as §3
Penicillium ochrochloron [24] = assay: Antifungal activity against Penicillium ochrochloron ATCC 9112 after 72 hrs by serial dilution method; format: functional; settings: ATCC 9112, 72 h; summary of the method: as §4
Pseudomonas aeruginosa [25] = assay: Antibacterial activity against Pseudomonas aeruginosa ATCC 27853 after 24 hrs by micro dilution method; format: functional; settings: ATCC 27853, 24 h; summary of the method: as §3
Enterobacter cloacae [26] = assay: Antibacterial activity against Enterobacter cloacae human isolate treated for 24 hrs followed by sub-cultivated for 72 hrs by micro dilution method; format: functional; summary of the method: as §2
Penicillium ochrochloron [27] = assay: Antifungal activity against Penicillium ochrochloron ATCC 9112 treated for 72 hrs followed by sub-cultivated for 5 days by serial dilution method; format: functional; summary of the method: as §1
Salmonella typhimurium [28] = assay: Antibacterial activity against Salmonella Typhimurium ATCC 13311 treated for 24 hrs followed by sub-cultivated for 72 hrs by micro dilution method; format: functional, Salmonella enterica subsp. enterica serovar Typhimurium; settings: Salmonella enterica; summary of the method: as §2
Escherichia coli [29] = assay: Antibacterial activity against Escherichia coli ATCC 35210 treated for 24 hrs followed by sub-cultivated for 72 hrs by micro dilution method; format: functional; summary of the method: as §2
Aspergillus fumigatus [30] = assay: Antifungal activity against Aspergillus fumigatus human isolate treated for 72 hrs followed by sub-cultivated for 5 days by serial dilution method; format: functional; summary of the method: as §1
Aspergillus versicolor [31] = assay: Antifungal activity against Aspergillus versicolor ATCC 11730 after 72 hrs by serial dilution method; format: functional; settings: ATCC 11730, 72 h; summary of the method: as §4
Aspergillus niger [32] = assay: Antifungal activity against Aspergillus niger ATCC 6275 after 72 hrs by serial dilution method; format: functional; settings: ATCC 6275, 72 h; summary of the method: as §4

| SMILES | MFC (Aspergillus versicolor [1]) | MBC (Listeria monocytogenes [2]) | MIC (Bacillus cereus [3]) | MIC (Escherichia coli [4]) | MIC (Enterobacter cloacae [5]) | MIC (Trichoderma viride [6]) | MIC (Talaromyces funiculosus [7]) | MIC (Salmonella typhimurium [8]) | MFC (Aspergillus flavus [9]) | MIC (Fulvia fulva [10]) | MBC (Pseudomonas aeruginosa [11]) | MFC (Trichoderma viride [12]) | MBC (Bacillus cereus [13]) | MFC (Fulvia fulva [14]) | MIC (Aspergillus flavus [15]) | MFC (Aspergillus niger [16]) | MBC (Staphylococcus aureus [17]) | MIC (Staphylococcus aureus [18]) | MBC (Micrococcus flavus [19]) | MFC (Talaromyces funiculosus [20]) | further results |
| --- | --- | --- | --- | --- | --- | --- | --- | --- | --- | --- | --- | --- | --- | --- | --- | --- | --- | --- | --- | --- | --- |
| COc1cc(Cc2n[nH]c(=O)n2C(C)(C)C)c(S(=O)(=O)N(C)C)cc1OC | 380 µM (≈ 151 µg/mL) | 390 µM (≈ 155 µg/mL) | 250 µM (≈ 99.6 µg/mL) | 130 µM (≈ 51.8 µg/mL) | 250 µM (≈ 99.6 µg/mL) | 30 µM (≈ 12 µg/mL) | 130 µM (≈ 51.8 µg/mL) | 250 µM (≈ 99.6 µg/mL) | 380 µM (≈ 151 µg/mL) | 250 µM (≈ 99.6 µg/mL) | 390 µM (≈ 155 µg/mL) | 250 µM (≈ 99.6 µg/mL) | 780 µM (≈ 311 µg/mL) | 250 µM (≈ 99.6 µg/mL) | 250 µM (≈ 99.6 µg/mL) | 380 µM (≈ 151 µg/mL) | 390 µM (≈ 155 µg/mL) | 390 µM (≈ 155 µg/mL) | 390 µM (≈ 155 µg/mL) | 250 µM (≈ 99.6 µg/mL) | MIC (Aspergillus fumigatus [21]): 250 µM (≈ 99.6 µg/mL); MIC (Micrococcus flavus [22]): 390 µM (≈ 155 µg/mL); MIC (Listeria monocytogenes [23]): 390 µM (≈ 155 µg/mL); MIC (Penicillium ochrochloron [24]): 250 µM (≈ 99.6 µg/mL); MIC (Pseudomonas aeruginosa [25]): 390 µM (≈ 155 µg/mL); MBC (Enterobacter cloacae [26]): 250 µM (≈ 99.6 µg/mL); MFC (Penicillium ochrochloron [27]): 380 µM (≈ 151 µg/mL); MBC (Salmonella typhimurium [28]): 250 µM (≈ 99.6 µg/mL); MBC (Escherichia coli [29]): 250 µM (≈ 99.6 µg/mL); MFC (Aspergillus fumigatus [30]): 380 µM (≈ 151 µg/mL); MIC (Aspergillus versicolor [31]): 250 µM (≈ 99.6 µg/mL); MIC (Aspergillus niger [32]): 250 µM (≈ 99.6 µg/mL) |
| CCCn1c(Cc2cc(OC)c(OC)cc2S(=O)(=O)N(C)C)n[nH]c1=O | 390 µM (≈ 150 µg/mL) | 780 µM (≈ 300 µg/mL) | 260 µM (≈ 100 µg/mL) | 650 µM (≈ 250 µg/mL) | 650 µM (≈ 250 µg/mL) | 70 µM (≈ 26.9 µg/mL) | 130 µM (≈ 50 µg/mL) | 650 µM (≈ 250 µg/mL) | 260 µM (≈ 100 µg/mL) | 260 µM (≈ 100 µg/mL) | 780 µM (≈ 300 µg/mL) | 130 µM (≈ 50 µg/mL) | 650 µM (≈ 250 µg/mL) | 260 µM (≈ 100 µg/mL) | 130 µM (≈ 50 µg/mL) | 260 µM (≈ 100 µg/mL) | 390 µM (≈ 150 µg/mL) | 260 µM (≈ 100 µg/mL) | 650 µM (≈ 250 µg/mL) | 260 µM (≈ 100 µg/mL) | MIC (Aspergillus fumigatus [21]): 130 µM (≈ 50 µg/mL); MIC (Micrococcus flavus [22]): 650 µM (≈ 250 µg/mL); MIC (Listeria monocytogenes [23]): 650 µM (≈ 250 µg/mL); MIC (Penicillium ochrochloron [24]): 130 µM (≈ 50 µg/mL); MIC (Pseudomonas aeruginosa [25]): 650 µM (≈ 250 µg/mL); MBC (Enterobacter cloacae [26]): 780 µM (≈ 300 µg/mL); MFC (Penicillium ochrochloron [27]): 390 µM (≈ 150 µg/mL); MBC (Salmonella typhimurium [28]): 650 µM (≈ 250 µg/mL); MBC (Escherichia coli [29]): 650 µM (≈ 250 µg/mL); MFC (Aspergillus fumigatus [30]): 260 µM (≈ 100 µg/mL); MIC (Aspergillus versicolor [31]): 130 µM (≈ 50 µg/mL); MIC (Aspergillus niger [32]): 130 µM (≈ 50 µg/mL) |
